Reference: publication PMC8359806 (Science translational medicine, 2020)

Key:
lipoprotein lipase (LPL) = experiment: Ex vivo TG lipolysis; assay type: biochemical; conditions: human apoC-II-deficient plasma (TG=1711 mg/dL) with added LPL
Outline: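 Human apoC-II-deficient plasma (TG=1711 mg/dL) was spiked with LPL plus test compound at the indicated concentrations or at 10 μM. LPL activity was read as NEFA generation, measured enzymatically. Results are the mean of triplicates ± S.D. (two-way ANOVA, Bonferroni post-test), or N=8 at 10 μM (Mann-Whitney).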

apoC-III = apoC-III (Homo sapiens, UniProt P02656); assay type: biochemical; conditions: 33 μM apoC-III added to pooled human HTG plasma (TG=360 mg/dL) with LPL
Outline: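 Pooled human HTG plasma (TG=360 mg/dL) was incubated with LPL and test compound at 0–100 μM (0–0.47 mg/mL), with or without 33 μM apoC-III. Reference conditions were LPL alone and LPL with apoC-III. Lipolysis was read as NEFA generation, measured enzymatically. Results are the mean of triplicates ± S.D. (two-way ANOVA, Bonferroni post-test).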

apoC-III, sequence (P02656 21-99): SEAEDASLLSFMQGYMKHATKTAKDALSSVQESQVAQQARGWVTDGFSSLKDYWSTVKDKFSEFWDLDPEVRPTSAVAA

Substance	stimulation of ex vivo lipolysis (lipoprotein lipase (LPL))	inhibition of ex vivo lipolysis of TG (apoC-III)
TYLPAVDEKLRDLYSKSTAAMSTYTGIFTDQVLSVLKGEE [RCH2]	only partial activity	
apoC-III: apolipoprotein C-III, inhibits LPL		approximately 40%
